The list is not random: actives were taken first. Their share in the collection is about 4.5%.
NF-kB expr up: raises NF-kB expression in human neuronal cells; fold change at 12.5 µM; 190,000 compounds, 1.6% hits; NF-kB reporter expression; active compounds read high; in the data active = fold change above about 3.3
PERK inh: human PERK inhibition, primary cell-based screen; Q9NZJ5; CHO PERK-DD fusion, SEAP luminescence translation reporter; inhibition, % at 5.6 µM; 220,000 compounds, 0.17% hits; AID 1416;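 active = inhibition above the mean inhibition of all tested compounds plus 3 SD, set separately per screening campaign, cut at about 2.9% in these data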;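 also: PERK kinase domain activated by AP20187 dimerizer at 100 nM; 0% = DMSO with dimerizer and 100% = rapamycin at 8.4 µM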
STAT1 activator: STAT1 signaling activation | 200,000 compounds, 2.6% hits | activation (% of control), % at 5.5 µM | NIH 3T3 STAT1-luciferase reporter, IFN-gamma, luminescence; 100% = IFN-gamma alone, no compound | AID 932;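 active = activation above the screen-wide mean activation plus 3 SD, cut at about 130% in these data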;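 also: raw ratio to IFN-gamma control signal so 100% means no change and 0% no light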
Mdm2 ligase inh: inhibitors of human Mdm2 E3 ubiquitin ligase; Q00987; cell-based MDM2 ubiquitination luciferase reporter, 2 h; 0 = plate control, 100 = twice control, blank-subtracted; signal enhancement, % at 5 µM; 210,000 compounds, 0.11% hits;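 active = signal enhancement of 30% or more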;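 also: luminescence tracks abundance of the self-degrading MDM2-luciferase fusion protein; higher signal means inhibition of MDM2 E3 ligase activity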
Target sequence (Q00987 whole entry, looked up, the tested form may be a part): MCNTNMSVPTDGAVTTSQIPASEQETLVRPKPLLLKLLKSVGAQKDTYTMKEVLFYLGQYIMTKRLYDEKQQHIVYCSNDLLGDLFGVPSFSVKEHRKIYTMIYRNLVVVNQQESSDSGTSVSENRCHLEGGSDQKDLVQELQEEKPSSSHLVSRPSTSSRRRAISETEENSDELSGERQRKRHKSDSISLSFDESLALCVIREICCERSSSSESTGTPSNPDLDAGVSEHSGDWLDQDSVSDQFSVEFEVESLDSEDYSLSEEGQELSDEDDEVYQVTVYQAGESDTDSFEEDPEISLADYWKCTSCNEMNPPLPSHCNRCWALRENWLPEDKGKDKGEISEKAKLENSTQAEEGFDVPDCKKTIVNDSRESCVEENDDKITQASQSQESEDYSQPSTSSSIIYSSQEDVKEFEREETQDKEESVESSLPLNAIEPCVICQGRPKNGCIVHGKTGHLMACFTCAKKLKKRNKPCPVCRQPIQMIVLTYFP
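test system = mammalian cells stably expressing self-ubiquitinating, self-degrading MDM2 E3–luciferase fusion | quantity = 2000 cells/well | incubation = cell settling 4 h, compound treatment 2 h, both 37 °C | signal = luminescence with SteadyLite reagent, 15 min at room temperature | evaluation = % enhancement relative to plate controls after blank subtraction | benchmarks = plate controls and plate blanks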
AHR activator: activators of human aryl hydrocarbon receptor; AHR-responsive luciferase reporter cells, luminescence; 320,000 compounds, 2.5% hits; P35869; activation, % at 5 µM; AID 2796; in the data active = activation above about 47%;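 also: 0% = vehicle wells and 100% = reference agonist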
APP 5'UTR act: APP 5'UTR luciferase reporter activation. SH-SY5Y APP 5'UTR luciferase reporter, luminescence; zero percent = DMSO vehicle wells. activation, % at 2 µM. 190,000 compounds, 1% hits. AID 1276;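 active = activation above a set limit, based on mean plus 3 SD of controls, cut at about 140% in these data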
* = called active by the depositor; . = no result shown.

SMILES	NF-kB expr up	PERK inh	STAT1 activator	Mdm2 ligase inh	AHR activator	APP 5'UTR act
COc1ccccc1Nc1nc(NCCC(C)C)nc(N)c1[N+](=O)[O-]	.	0	.	-3	49*	.
Nc1nnc(SCc2coc(-c3ccc(Cl)cc3)n2)s1	1.9	1	143*	-18	16	46
O=C(N/N=C/c1ccccc1O)c1ccc2c(c1)OCO2	.	.	.	.	31	.
C=CCn1c(=O)c2ccccc2n2c(SCc3c(C(=O)OCC)oc4ccccc34)nnc12	.	.	.	.	0	.
O=C(Nc1ccc(Cl)cn1)c1ccc(Oc2ccccc2)cc1	.	.	.	.	1	.
CCOCc1nnc(NC(=O)c2ccc3c(c2)OCO3)s1	.	.	.	.	122*	.
c1ccc2[nH]c(N3CCOCC3)nc2c1	1.3	1	90	-23	1	7
Cc1ccccc1NC(=O)c1ccc([N+](=O)[O-])o1	3.3*	1	100	1	0	2
CCS(=O)(=O)Nc1ccc(C2=NN(S(C)(=O)=O)C(c3cccs3)C2)cc1 (stereo not drawn)	1.5	0	113	-8	18	4
CC(C)(C)c1ccc(S(=O)(=O)NNC(=O)c2cc3ccccc3[nH]2)cc1	.	.	.	.	74*	.
CCOC(=O)c1sc(-c2ccccc2)cc1N	2.5	0	132*	-13	7	86
O=C(NCCc1csc(-c2cccnc2)n1)c1cccc2ccccc12	1.4	1	95	-16	57*	18
COc1ccc(NC(=S)Nc2cc(-c3ccccc3)[nH]n2)cc1Cl	1.3	0	104	-5	-8	7
O=C(/C=C/Nc1cccc(O)c1)c1ccccc1	6.3*	-1	95	-8	0	184*
Cc1cc(C(=O)Cn2cncn2)c(C)n1CCc1ccc(F)cc1	0.96	1	94	-8	60*	2
Cc1nc(Nc2nc3ccccc3o2)nc(C)c1C	2.8	0	117	-43	-3	143*
CC1CCN(c2ccc(NC(=O)Cc3ccccc3)cc2)CC1	1.1	1	142*	-17	5	49
CCN(CC)CCn1c(=N)n(CC(=O)c2ccc(Br)s2)c2ccccc21	.	-2	.	-6	70*	.
CC(=O)Nc1cc(C(=O)OCC(=O)c2ccc(C)cc2)ccc1C	3.9*	1	143*	2	5	17
COc1ccccc1-c1cc(C(=O)NCCc2ccccc2)no1	3.8*	-1	120	1	-9	51
O=C(N/C(=C/c1cccc([N+](=O)[O-])c1)C(=O)N1CCOCC1)c1ccc(Br)cc1	.	.	.	.	14	.
O=C(CSc1nnc2sc3ccccc3n12)c1ccco1	2.2	0	111	5	26	22
COc1nc(C)ccc1-c1noc(-c2ccco2)n1	4.6*	1	140*	-39	-4	182*
COc1cc(C(C(=O)NC2CCCC2)N(C(=O)c2snc(C(N)=O)c2N)c2ccccc2)cc(OC)c1OC (stereo not drawn)	.	.	.	.	2	.
COc1ccc(OC)c(Cc2nnc(CCC(=O)NC(C3CC3)C3CC3)o2)c1	1.3	0	98	2	14	-9
SMILES	NF-kB expr up	PERK inh	STAT1 activator	Mdm2 ligase inh	AHR activator	APP 5'UTR act
CCCNC(=O)CSC1=N/C(=C/c2ccc(F)cc2)C(=O)N1CC	1.2	1	103	4	7	0
O=C(Cn1nc(-c2ccc(Cl)cc2)ccc1=O)NCc1ccc2c(c1)OCO2	1.3	2	100	-2	54*	-14
CCc1nc(N2CCCCC2C)c2oc3ccccc3c2n1 (stereo not drawn)	1	0	100	-2	48*	.
c1ccc2c(N3CCOCC3)nc(-c3ccncc3)nc2c1	0.78	0	93	1	20	-10
CCNC(=S)/N=C(/Nc1ccc(OC)cc1)Nc1nc(C)cc(C)n1	.	0	.	-10	8	.
Oc1ccc(Cl)cc1C=Nc1ccc2c3c(cccc13)CC2	0.87	0	92	9	49*	-1
Cc1cccc(NC(=O)COc2ccc(Br)cc2)n1	1.3	2	106	2	78*	36
C=CCNC(=O)c1cc2sccc2n1C	.	1	.	.	-1	.
Cc1ccc(C(=O)Nc2cccnc2)cc1S(=O)(=O)N1CCOCC1	1.6	0	96	-25	37	-2
CCOC(=O)C(=O)Cc1nc2ccccc2s1	.	1	.	1	13	.
COC(=O)/C=c1/sc2n(c1=O)CCN=2	1	1	103	-6	1	-4
O=C(Nc1ccccc1N1CCOCC1)c1ccc(Cl)nc1	1.1	1	103	-10	60*	-7
COc1ccc(Cl)cc1C(=O)N/N=C/c1ccc(N2CCOCC2)cc1	0.77	1	100	1	53*	1
Cc1cccc(N=C2NC(=O)/C(=C3/C(=O)N(C)c4ccccc43)S2)c1C	1.1	0	102	-16	68*	-9
CCOC(=O)c1ccc(N=Nc2c(C)c(C#N)c(O)[nH]c2=O)cc1	3.6*	0	101	-6	-2	135*
COc1ccc(S(=O)(=O)NCCOc2cccc3cccnc23)cc1OC	1.1	-1	129*	-18	.	6
COc1ccc(CNC(=O)CN2C(=O)COc3ccc(S(=O)(=O)N4CCOCC4)cc32)cc1	.	.	.	.	0	.
COC(=O)c1[nH]c(=O)c2ccccc2c1O	1.1	1	103	17	-1	4
O=C(NN1CCOCC1)c1cc(-c2ccc(Br)cc2)nc2ccccc12	0.98	0	113	-1	58*	1
CN(C)CCCN(C(=O)/C=C/c1cccs1)c1nc2c(F)cccc2s1	5.4*	1	99	-12	.	29
O=C(Nc1ccc2c(c1)OCCO2)c1ccco1	2.2	-1	128	-24	2	93
COc1ccc2c(c1O)-c1ccccc1CCN(C)C2	0.94	0	110	-6	-1	-13
CSc1nsc(SC)c1C(=O)Nc1ccc(Cl)cc1	.	0	.	-8	58*	.
COc1cccc(NC(=O)c2ccccc2NC(=O)c2ccncc2)c1	.	.	.	.	55*	.
Cc1cc(Cl)ccc1NC(=O)C1COc2ccccc2O1 (stereo not drawn)	.	.	.	.	9	.
COc1cccc2c(=O)c3c([nH]c12)OC(C)(C)C3	.	.	.	.	0	.
Cc1ccccc1C(=O)Nc1ccccc1C(=O)N/N=C\c1ccco1	1.2	0	99	-3	7	18
COc1ccc(NS(=O)(=O)c2cc3c4c(c2)C(C)C(=O)N4CCC3)cc1 (stereo not drawn)	.	.	.	.	1	.
O=C(c1ccc(Br)o1)N1CCN(c2ccc3nnc(-c4ccc(F)cc4)n3n2)CC1	0.77	0	93	-4	47*	-9

Assay outcomes as filed in PubChem BioAssay.
